target: T1, UniProt Q8VGZ2; conditions: stereoisomer not certain
T1 sequence (whole entry): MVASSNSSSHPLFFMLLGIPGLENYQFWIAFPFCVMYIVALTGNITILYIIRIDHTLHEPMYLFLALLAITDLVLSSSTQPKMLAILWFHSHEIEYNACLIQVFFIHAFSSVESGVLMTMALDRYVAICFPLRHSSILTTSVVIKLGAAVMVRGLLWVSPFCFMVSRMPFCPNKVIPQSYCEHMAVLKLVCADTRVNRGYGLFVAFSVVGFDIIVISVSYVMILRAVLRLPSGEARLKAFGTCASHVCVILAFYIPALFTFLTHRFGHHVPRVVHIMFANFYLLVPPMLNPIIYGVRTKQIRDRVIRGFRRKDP
Summary of the method: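 Each receptor–molecule pair is labelled responsive or non-responsive (inactive) according to whether the original authors judged the measured signal statistically different from baseline. The data were taken from the main text and supplementary material of published papers and checked for typos and inconsistencies. Assay methods differed by source, with transient luciferase assays in mammalian cell lines being common.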
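Further: active if original authors judged signal statistically different from baseline.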

Structure (SMILES) | odorant receptor agonist call
C=C(C)C1CCC(C)C(O)C1 (stereo not given) | inactive
CSSCc1ccco1 | inactive
CCCO | inactive
CC(=O)OC1(C)CCC23CC1C(C)(C)C2CCC3C (stereo not given) | active
C1CCOCC1 | inactive
Cc1occc1SSc1ccoc1C | inactive
CCCCCCCCCC=CC=O | inactive
COc1nccnc1C | inactive
CCCCCOC(=O)CC | inactive
CC(CC=O)CCCC(C)(C)O (stereo not given) | inactive
C=CC(=O)CCCCC | inactive
CCSCC | inactive
CCCCCCC(C=O)=Cc1ccccc1 | inactive
Cc1ccc(C(C)C)c(O)c1 | inactive
CCCC=O | inactive
O=C(O)CCCCCCCCC(=O)O | inactive
CCCCCCC(=O)OCCCC | inactive
COc1cnccn1 | inactive
CCC(C)O (stereo not given) | inactive
COc1nccnc1C(C)C | inactive
CCCC(C)C(=O)OCC (stereo not given) | inactive
CNc1ccccc1C(=O)OC | inactive
O=C(O)C1CCC1 | inactive
CCCCCC=CCCC=O | active
CCC(C)c1nccnc1OC (stereo not given) | inactive
O=C(OCc1ccccc1)c1ccccc1O | inactive
CCc1ccc(O)cc1 | inactive
CSSSC | inactive
CC(=O)OCc1ccc2c(c1)OCO2 | inactive
CC(C)CS | inactive

Reference: the M2OR odorant receptor database
